ADAM10 inh = ADAM10 inhibition, QFRET primary screen; O14672; recombinant ADAM10, EDANS/DABCYL FRET peptide cleavage, 3 h; inhibition, % at 7 µM; 370,000 compounds, 0.62% hits; AID 720582;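 active = inhibition above a per-campaign cutoff equal to the mean of compounds falling between control-based bounds plus 3 SD, cut at about 20% in these data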
MT1-MMP act inh = inhibitors of human MT1-MMP activation. P50281. HT1080 RFP-PRO-GFP cells, GFP/RFP ratio fluorescence, overnight; percent of plate control window, DMSO zero. GFP/RFP ratio change, % at 20 µM. 360,000 compounds, 0.061% hits. AID 651647;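 active = GFP/RFP ratio change of at least 30% with cell ATP level not reduced by more than half and red fluorescence within 50% of control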
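Assay system – RFP-PRO-GFP reporter HT1080 cells · Compound dosing – single dose of 20 µM compound, 1% DMSO final · Incubation – overnight compound exposure at 37 °C · Measure – GFP/RFP fluorescence ratio · Benchmarks – DMSO wells and RFP-L50D-GFP cells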
SKN-1 block = blocks SKN-1 activity in C. elegans. C. elegans VP596 Pgst-4::GFP/RFP ratio, acrylamide-induced, 24 h. inhibition, % at 21.8 µM. 360,000 compounds, 0.49% hits;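 active = interference check ratio from 0.5 to 1.5 plus GFP to RFP signal ratio inhibition reaching or exceeding a fixed threshold, cut at about 30% in these data, passing the limit was not always enough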
GRIN3A LBD mod = modulates the human NR3A ligand-binding domain; 340,000 compounds, 2.5% hits; Tm shift relative to glycine control, % at 25 µM; NR3A LBD differential scanning fluorimetry, Tm shift; 0% = protein alone, 100% = glycine-bound protein;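 active = melting temperature shift of at least 10% of the positive control shift, at one fixed dose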
MPTP block = blocks calcium-induced mitochondrial swelling | isolated mouse mitochondria, Ca2+ swelling absorbance, 30 min | inhibition, % at 10 µM | 360,000 compounds, 1.4% hits | AID 602449;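 active = inhibition of 50% or more, scaled per plate between neutral and stimulator controls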
ADAM17 inh = inhibits human ADAM17; 370,000 compounds, 0.83% hits; recombinant ADAM17, EDANS/DABCYL FRET peptide cleavage; inhibition, % at 6.95 µM; P78536;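 active = inhibition above the mean of compounds lying between control limits plus 3 SD, set per campaign, cut at about 8.5% in these data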
Target sequence (P78536 215-824 limits assumed): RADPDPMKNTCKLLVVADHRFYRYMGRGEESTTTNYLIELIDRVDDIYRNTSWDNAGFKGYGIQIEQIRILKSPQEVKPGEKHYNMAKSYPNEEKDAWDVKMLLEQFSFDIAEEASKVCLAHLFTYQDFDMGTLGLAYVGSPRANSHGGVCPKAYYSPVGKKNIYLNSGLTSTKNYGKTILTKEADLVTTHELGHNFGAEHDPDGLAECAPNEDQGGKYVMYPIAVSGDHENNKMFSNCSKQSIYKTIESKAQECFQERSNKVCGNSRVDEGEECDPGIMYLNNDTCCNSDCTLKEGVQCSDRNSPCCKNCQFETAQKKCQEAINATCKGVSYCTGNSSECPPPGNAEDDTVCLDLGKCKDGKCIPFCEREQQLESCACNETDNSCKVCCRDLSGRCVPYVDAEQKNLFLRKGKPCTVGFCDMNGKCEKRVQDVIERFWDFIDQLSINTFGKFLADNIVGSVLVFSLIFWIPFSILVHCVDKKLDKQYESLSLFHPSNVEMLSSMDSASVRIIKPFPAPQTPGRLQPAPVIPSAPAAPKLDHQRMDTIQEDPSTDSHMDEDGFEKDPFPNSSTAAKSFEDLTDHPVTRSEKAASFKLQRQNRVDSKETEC
ADAM10 confirm = human ADAM10 inhibition, confirmation | shares compounds with ADAM10 inh | ADAM10 QFRET peptide cleavage, EDANS fluorescence | inhibition, % at 6.95 µM | 2,100 compounds, 1% hits;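 active = inhibition above about 20% chosen separately for each screening run, limit read from the data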
ADAM17 ctr = inhibits human ADAM17 in ADAM10 exosite counter-screen | shares compounds with ADAM10 inh | AID 743214 | ADAM17 QFRET peptide cleavage, EDANS fluorescence | inhibition, % at 6.95 µM | 2,100 compounds, 0.5% hits;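 active = mean triplicate inhibition above the solvent-only control wells' mean plus 3 SD, cut at about 12% in these data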
Large screens that a line does not name were inactive (follow-up assays come after a bar, where shown). Shown are actives, neighbours in structure and some others; about 4.7% of the full set was active somewhere.

Nc1nc(SCC(=O)Nc2ccc([N+](=O)[O-])cc2Br)n[nH]1	none
CC1(C)CC(=O)C(C2(O)C(=O)Nc3ccccc32)CO1 (configuration not stated)	none
CCOC(=O)C1CCN(C(=O)Cn2cc(C(=O)c3ccco3)c3ccccc32)CC1	ADAM10 inh 64 | ADAM10 confirm inactive | ADAM17 ctr inactive
CC1C(=O)N2CCCc3cc(NS(C)(=O)=O)cc1c32 (configuration not stated)	none
COc1ccc(Br)c(C(=O)OCc2cc(=O)oc3cc(C)ccc23)c1	none
Cc1sc2nc(CSc3ccccc3)nc(N3CCC(C(N)=O)CC3)c2c1C	ADAM10 inh 20 | ADAM10 confirm inactive | ADAM17 ctr inactive
CC1(C(=O)N2CCC(CC3CC(c4cccc(Br)c4)=NO3)(C(=O)NCC3CCCCC3)CC2)CC1 (configuration not stated)	ADAM10 inh 25 | ADAM10 confirm inactive | ADAM17 ctr inactive
Cc1c(Cl)cccc1NC(=S)NCCc1ccccn1	none
COc1ccccc1-c1nnc(SC(C(=O)c2c[nH]c3ccccc23)c2ccccc2)n1C (configuration not stated)	ADAM10 inh 23 | ADAM10 confirm inactive | ADAM17 ctr inactive
Cc1ccc(OCC(O)Cn2c3ccccc3c3ccccc32)cc1 (configuration not stated)	ADAM10 inh 21, GRIN3A LBD mod 12 | ADAM10 confirm inactive | ADAM17 ctr inactive
COC(=O)[C@]12C[C@H](CC(=O)N3CCN(C(=O)c4ccco4)CC3)C(=O)N(Cc3cccc4ccccc34)C1=C[C@H](C1CCCC1)O[C@@H]2C	ADAM10 inh 21 (no result: MT1-MMP act inh, SKN-1 block, GRIN3A LBD mod, MPTP block) | ADAM10 confirm inactive | ADAM17 ctr inactive
CCn1c(=O)c2cc(C(=O)NCCN3CCOCC3)sc2c2ccccc21	none
COc1ccc([C@@H]2[C@@H]3C(=O)N(C(C)(C)C)C(=O)[C@@H]3[C@]3(Cc4ccc(Cl)cc4)C(=O)N(c4ccc(OC)cc4)C(=O)N23)cc1	ADAM10 inh 21 | ADAM10 confirm inactive | ADAM17 ctr inactive
S=C(NCCc1ccccn1)Nc1ccc(Cl)c(Cl)c1	none
CC(=O)NC(c1ccc(F)c(F)c1)c1nc(-c2cccc(C(C)C)c2)cs1 (configuration not stated)	ADAM10 inh 20 (no result: GRIN3A LBD mod) | ADAM10 confirm inactive | ADAM17 ctr inactive
CCCCNC(=S)N/N=C/c1cc(C)ccc1C	ADAM10 inh 20 | ADAM10 confirm inactive | ADAM17 ctr inactive
CCOc1ccc(N/N=C(/C#N)C(N)=O)cc1	none
OC(c1ccc(F)cc1)c1nc(-c2ccc(F)c(Cl)c2)cs1 (configuration not stated)	ADAM10 inh 20 (no result: GRIN3A LBD mod) | ADAM10 confirm inactive | ADAM17 ctr inactive
CCOC(=O)C1=C(CN2CCN(C(=O)c3ccco3)CC2)NC(=O)NC1c1ccc(F)cc1 (configuration not stated)	none
Cc1cc(C)nc(N/N=C/c2ccccc2OCc2ccc([N+](=O)[O-])cc2)n1	ADAM10 inh 28 | ADAM10 confirm inactive | ADAM17 ctr inactive
CCc1ccc(NSc2ccccc2[N+](=O)[O-])cc1	ADAM10 inh 20 | ADAM10 confirm inactive | ADAM17 ctr inactive
COC(=O)[C@]12C[C@H](CC(=O)NCCC(C)C)C(=O)N(Cc3ccco3)C1=C[C@H](COCc1ccccc1)O[C@@H]2C	ADAM10 inh 53 (no result: MT1-MMP act inh, SKN-1 block, GRIN3A LBD mod, MPTP block) | ADAM10 confirm inactive | ADAM17 ctr inactive
Cc1ccc2c(c1)/C(=C/c1ccc(F)cc1)C(=O)N2	ADAM10 inh 22 | ADAM10 confirm inactive | ADAM17 ctr inactive
Cc1scc(C(=O)NNC(=S)NC(C)c2ccccc2)c1C (configuration not stated)	ADAM10 inh 27 | ADAM10 confirm inactive | ADAM17 ctr inactive
O=S(=O)(Nc1cc(C(F)(F)F)ccc1N1CCOCC1)c1ccc2ccccc2c1	ADAM10 inh 24 | ADAM10 confirm inactive | ADAM17 ctr inactive
O=C(N/N=C/c1cn(-c2ccccc2)nc1-c1cccnc1)c1ccccc1	none
COC(=O)[C@]12C[C@H](CC(=O)NCc3ccc(OC)c(OC)c3)C(=O)N(Cc3cccc4ccccc34)C1=C[C@H](C1CCCC1)O[C@@H]2C	ADAM10 inh 24 (no result: MT1-MMP act inh, SKN-1 block, GRIN3A LBD mod, MPTP block) | ADAM10 confirm inactive | ADAM17 ctr inactive
CCCCOCCCNC(=O)C[C@H]1C[C@@]2(C(=O)OC)C(=C[C@H](C(C)(C)C)O[C@@H]2C)N(Cc2cccc3ccccc23)C1=O	ADAM10 inh 21 (no result: MT1-MMP act inh, SKN-1 block, GRIN3A LBD mod, MPTP block) | ADAM10 confirm inactive | ADAM17 ctr inactive
COc1ccc(C(=O)Nc2nnc(C)s2)cc1S(=O)(=O)N1CCOCC1	none
COc1cc(C(O)c2nc(-c3cccc(C(F)(F)F)c3)cs2)ccc1F (configuration not stated)	ADAM10 inh 21 (no result: GRIN3A LBD mod) | ADAM10 confirm inactive | ADAM17 ctr inactive
COc1ccc(C2CC(c3ccncc3)=NN2c2ccc(S(N)(=O)=O)cc2)cc1 (configuration not stated)	none
O=C(Nc1cccc(Cl)c1)OCCOC(=O)Nc1cccc(Cl)c1	ADAM10 inh 21, GRIN3A LBD mod 29 | ADAM10 confirm inactive | ADAM17 ctr inactive
O=C(CN1CCN(Cc2ccc(F)cc2Cl)C1=O)NCCCN1CCOCC1	none
COC(=O)Cc1cc(OC)c(OC)cc1Cc1cc(OC)c(OC)cc1CC(=O)OC	none
Cc1ccc(NC(=O)N(Cc2ccco2)Cc2cc3cc(C)cc(C)c3nc2Cl)cc1	none (no result: MT1-MMP act inh, SKN-1 block, GRIN3A LBD mod, MPTP block)
COc1ccc(CCNC(=O)CCNS(=O)(=O)c2ccc3c(c2)CCN3C(C)=O)cc1OC	none
O=C1CN(C(=O)COC(=O)c2ccc([N+](=O)[O-])s2)c2ccccc2N1	none (no result: ADAM10 inh, ADAM17 inh)
CC(=O)c1ccc(NC(=O)COC(=O)C2CCN(S(=O)(=O)c3cccs3)CC2)cc1	ADAM10 inh 85 | ADAM10 confirm inactive | ADAM17 ctr inactive
CC(=O)OC(C)C(=O)NS(=O)(=O)c1ccc(C)cc1 (configuration not stated)	none
O=C(NC(=S)Nc1ccc2ncccc2c1)c1ccccc1	none
CCCn1c(NC(=S)Nc2ccccc2)nc2ccccc21	none
O=C(NC1CCCCC1)[C@H](CSCc1ccccc1)N1Cc2ccccc2C1=O	ADAM10 inh 22 | ADAM10 confirm inactive | ADAM17 ctr inactive
